Assay outcomes from PubChem BioAssay.
An excerpt weighted towards active compounds, which were near 3% of everything screened.
NPY Y1 blocker – NPY-Y1 (human) receptor antagonism; inhibition, % at 3.6 µM; P25929; HEK293-CNG Y1 cells, membrane potential fluorescence; NPY at EC95, then isoproterenol; actives 1% (n = 200,000); AID 1040;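 active = inhibition above the campaign mean inhibition of all tested compounds plus 3 SD, cut at about 20% in these data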
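Assay system: HEK293 Y1/CNG channel cell line; Doses: single compound dose of 3.6 µM, 0.4% DMSO; Timing: dye 3 h, compound 60 min room temperature, stimulation 45 min; Technique: Membrane-potential fluorescent dye readout; Measure: % inhibition of NPY effect.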
NPY1 pot ag – potentiates or activates human NPY-Y1 receptor; P25929; NPY-Y1 expressing cells, potentiator/agonist activation; activation, % at 3.6 µM; actives 0.37% (n = 220,000); in the data active = activation above about 33%, passing the limit was not always enough;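 note: cells stimulated with NPY at EC10 then isoproterenol at EC100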
NPY-Y2 PAM-ag – potentiates or activates human NPY-Y2 receptor; P49146; cells expressing NPY-Y2, potentiator/agonist read-out; activation, % at 3.6 µM; actives 0.45% (n = 220,000); AID 1359; in the data active = activation above about 27%;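 note: cells stimulated with NPY near EC25 plus isoproterenol at EC100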
Target sequence (P49146 whole entry, looked up): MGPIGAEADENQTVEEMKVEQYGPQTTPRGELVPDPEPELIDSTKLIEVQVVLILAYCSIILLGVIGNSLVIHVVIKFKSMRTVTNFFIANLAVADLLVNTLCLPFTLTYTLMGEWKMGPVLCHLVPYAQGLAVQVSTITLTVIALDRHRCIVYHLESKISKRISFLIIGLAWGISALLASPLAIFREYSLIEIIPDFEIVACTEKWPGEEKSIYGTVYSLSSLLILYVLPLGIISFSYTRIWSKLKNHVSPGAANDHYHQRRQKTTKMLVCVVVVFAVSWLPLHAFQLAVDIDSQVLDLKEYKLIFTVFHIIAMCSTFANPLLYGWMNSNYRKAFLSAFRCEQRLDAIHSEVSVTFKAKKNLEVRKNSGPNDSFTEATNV
NPY Y2 blocker – antagonists of human neuropeptide Y receptor Y2; NPY-Y2 expressing cells, antagonist mode; inhibition, % at 2.7 µM; actives 0.99% (n = 140,000); in the data active = inhibition above about 17%
Wee1 stabilizer – human Wee1 degradation inhibition, primary screen. HeLa Luc-Wee1K328M stability, luciferase luminescence; 100% = proteasome inhibitor MG132 effect. reporter increase, % at 5 µM. actives 1.2% (n = 220,000);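 active = activation above the mean of all tested compounds plus 3 SD, set per screening run, cut at about 8.8% in these data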;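 note: cells exposed to compound for 20 h before luminescence read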
Hsp70 activator – transcriptional activators of Hsp70; AID 1203; activation, % at 10 µM; actives 0.04% (n = 200,000); HeLa Hsp70 promoter luciferase reporter, luminescence; scaled: vehicle 0, proteasome-inhibitor control 100%;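 active = activation above the mean across all tested compounds plus 3 SD, cutoff set per campaign, cut at about 5.5% in these data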
Large screens that a line does not name were inactive; ! = not confirmed by another sample.

CCOc1ccccc1C1C(C#N)=C(N)Oc2cc(N)ccc21 (stereo not given)	NPY1 pot ag 113, NPY-Y2 PAM-ag 49
COc1ccc(/C=N/c2c(-c3ccco3)nc3ccccn23)cc1OC	Wee1 stabilizer 9.0
Cc1ccc(Cn2c(=N)n(CC(O)COc3ccccc3)c3ccccc32)cc1 (stereo not given)	NPY Y1 blocker 35.6, NPY Y2 blocker 33.7
CCNC(=O)CN1C(=O)NC(CCc2ccccc2)C1=O (stereo not given)	none
Cc1nn(C(C)(C)C)c(OC(=O)c2ccc3c(c2)OCO3)c1Sc1ccccc1	NPY Y1 blocker 48, NPY Y2 blocker 29
CCOC(=O)Cn1nnc2c(sc3nc4c(c(-c5ccccc5)c32)CCC4)c1=O	none
COC(=O)[C@@]1(Cc2ccc(OC)cc2)[C@H]2c3cc(C(=O)N4CCCC4)n(Cc4ccc(C)o4)c3C[C@H]2CN1C(=O)c1ccccc1	NPY Y1 blocker 32, NPY Y2 blocker 23
Cc1ccc(C)c2[nH]c(=O)c(CN(CCN3CCOCC3)Cc3nnnn3CC3CCCO3)cc12 (stereo not given)	none
CCN(CC(=O)Nc1ccccc1C(=O)OC)S(=O)(=O)c1ccccc1	none
CCC(=O)NC1(Cc2ccc(O)cc2)CCCCC1	none (no result: NPY Y2 blocker)
O=C(/C=C/c1ccco1)Nc1cccc(C(=O)Nc2ccccc2C(=O)O)c1	Wee1 stabilizer 11 (no result: NPY Y1 blocker, NPY Y2 blocker, Hsp70 activator)
O=C(N/N=C/c1ccc(O)c(O)c1)c1cccc(S(=O)(=O)N2CCCCC2)c1	none (no result: NPY Y2 blocker)
Cc1ccccc1OCC(O)CN1CCCCC1 (stereo not given)	NPY1 pot ag 89, NPY-Y2 PAM-ag 64 (no result: NPY Y2 blocker)
O=C(c1ccc(Cl)cc1)C1C2C(=O)N(c3ccccc3)C(=O)C2C2CCCN21 (stereo not given)	none
C=CCc1cccc2cc(C(=O)Nc3ccccc3C(=O)O)c(=O)oc12	NPY-Y2 PAM-ag 45 (no result: NPY Y2 blocker)
CCOc1ccc(N(CC(=O)NC(C(C)C)C(C)C)S(=O)(=O)c2ccc(OC)c(OC)c2)cc1	none (no result: NPY Y2 blocker)
COc1ccc(OC)c(-c2c(C#N)c(N)nc3c2c(=O)nc2sccn23)c1	none (no result: NPY Y2 blocker)
Cc1ccccc1OCC(O)CN (stereo not given)	NPY1 pot ag 80, NPY-Y2 PAM-ag 44
CCc1ccc2[nH]c(=O)c(CN(CCN3CCOCC3)C(=O)Nc3ccccc3F)cc2c1	none
CN(C)CCOC(c1ccccc1)c1ccccc1	NPY1 pot ag 107!, NPY-Y2 PAM-ag 101!
O=C(CCCc1ccccc1)N1CCc2ccccc21	Wee1 stabilizer 9.8
COC(=O)C(CO)NC(=O)C(C)NC(=O)CNC(=O)OCc1ccccc1 (stereo not given)	none (no result: NPY Y2 blocker)
O=C(N/N=C/c1ccncc1)NC12CC3CC(CC(C3)C1)C2	none (no result: NPY Y1 blocker, NPY Y2 blocker, Hsp70 activator)
O=C1NCCn2ccc(=O)cc21	Wee1 stabilizer 13 (no result: NPY Y1 blocker, NPY Y2 blocker, Hsp70 activator)
c1ccc(-c2oc3ncnc(NCCCn4ccnc4)c3c2-c2ccccc2)cc1	none
CNS(=O)(=O)c1cccc(C(=O)Nc2cccnc2)c1	Wee1 stabilizer 11
N=c1n(Cc2ccccc2)c2ccccc2n1CC(O)COc1ccccc1 (stereo not given)	NPY Y1 blocker 41.1, NPY Y2 blocker 43.5
O=C(Nc1ccc(Oc2cccc(C(F)(F)F)c2)nc1)c1ccco1	none (no result: NPY Y1 blocker, NPY Y2 blocker, Hsp70 activator)
O=C(NC(=S)NCC1CCCO1)c1ccccc1 (stereo not given)	Wee1 stabilizer 9.0
CCN1CCN(c2oc(COc3ccc(-c4ccccc4)cc3)nc2C#N)CC1	none
COCCSc1nnc(NC(=O)C(C)(C)C)s1	Wee1 stabilizer 8.8
CC(=O)Oc1ccc2c(c1)Oc1cc(OC(C)=O)ccc1C21OC(=O)c2ccccc21	NPY Y1 blocker 32.1, NPY Y2 blocker 79.1
CCOC(=O)C1CCN(S(=O)(=O)c2ccc(C(C)=O)cc2)CC1	none
Cc1ccc(NC(=O)COc2ccccc2C(=O)NCCN(C)C)cc1	none (no result: NPY Y2 blocker)
CC(C)(C)NC(=O)c1cccc(NC(=O)CSc2ccccc2)c1	none
CN1CCc2c(n(CC(O)CN(CCO)CCO)c3ccccc23)C1=O (stereo not given)	none (no result: NPY Y2 blocker)
COc1ccc2[nH]c(C(=O)Nc3ccc(F)cc3Br)cc2c1	none (no result: NPY Y1 blocker, NPY Y2 blocker, Hsp70 activator)
CC(C)CN(CC(C)C)C(=O)COc1ccccc1C(N)=O	Wee1 stabilizer 9.9 (no result: NPY Y2 blocker)
